{"source": "ChEMBL document CHEMBL4673184", "about": "“Synthesis and biological evaluation of S-lipidated lipopeptides of a connexin 43 channel inhibitory peptide” (RSC Med Chem, 2020)", "note": "Activity calls are given as the source filed them. No cut-off for these calls is given here. Where a SMILES comes first, the peptide text is derived from it. [ ]: non-standard residue; d: D form. The star is where a group is joined. Ethyl(2-stearoyloxy) = CCCCCCCCCCCCCCCCCC(=O)OCC*; Ethyl(2-palmitoyloxy) = CCCCCCCCCCCCCCCC(=O)OCC*; CH2CH2OBz(4-tBu) = CC(C)(C)c1ccc(C(=O)OCC*)cc1; Ethyl(2-decanoyloxy) = CCCCCCCCCC(=O)OCC*; Ethyl(2-butanoyloxy) = CCCC(=O)OCC*; Ethyl(2-OPiv) = CC(C)(C)C(=O)OCC*; Mpa = O=C(O)CCS"}
{"molecular_target": "Gap junction alpha-1 protein (Homo sapiens) (UniProt P17302)", "sequence (P17302 whole entry)": "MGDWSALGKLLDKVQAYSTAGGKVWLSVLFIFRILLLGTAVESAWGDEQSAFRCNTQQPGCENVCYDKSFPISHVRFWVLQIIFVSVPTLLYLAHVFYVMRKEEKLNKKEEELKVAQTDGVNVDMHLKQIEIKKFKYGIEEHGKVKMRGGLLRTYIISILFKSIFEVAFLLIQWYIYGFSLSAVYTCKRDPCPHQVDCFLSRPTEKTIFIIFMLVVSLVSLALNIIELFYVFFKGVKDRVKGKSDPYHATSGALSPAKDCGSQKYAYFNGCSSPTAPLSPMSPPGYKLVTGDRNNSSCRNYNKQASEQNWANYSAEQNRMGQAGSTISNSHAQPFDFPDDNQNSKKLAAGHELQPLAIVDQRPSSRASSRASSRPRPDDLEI", "assay": "Inhibition of Cx43 in hypoxic-acidic ion-shifted ringers solution-induced human cerebral microvascular endothelial cell model of ischaemic injury assessed as ATP release at 10 uM measured after 2 hrs by luciferin-luciferase based luminescence assay relative to control", "design": "scale not given: the % may be the effect or the level left", "how_it_was_run": "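hCMVEC (passages 8-17) seeded at 2 x 10^6/well on collagen-I (1 µg/cm²) and grown 48 h to a confluent monolayer. Washed in NR, then exposed 2 h in HAIR (pH 6.6, N₂-bubbled, low Ca²⁺, K-gluconate/NMDG) containing peptide at 10 µM. Supernatant diluted 1:10 in firefly luciferase mix and read at 560 nm against an ATP standard (0-50 nM). Expressed as % of HAIR-only, mean of n=3.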"}
{"compound": "CC(C)C[C@H](NC(=O)[C@H](Cc1ccccc1)NC(=O)[C@H](CS)NC(=O)[C@H](CC(=O)O)NC(=O)[C@@H](N)C(C)C)C(=O)N[C@@H](CO)C(=O)N[C@@H](CCCNC(=N)N)C(=O)N1CCC[C@H]1C(=O)N[C@H](C(=O)N[C@@H](CCC(=O)O)C(=O)N[C@@H](CCCCN)C(=O)N[C@@H](CSCCOC(=O)C(C)(C)C)C(=O)O)[C@@H](C)O", "note": "(H-VDCFLSRPTEKC(Ethyl(2-OPiv))-OH)", "Activity": "inactive"}
{"compound": "CCCC(=O)OCCSCCC(=O)N[C@H](C(=O)N[C@@H](CC(=O)O)C(=O)N[C@@H](CS)C(=O)N[C@@H](Cc1ccccc1)C(=O)N[C@@H](CC(C)C)C(=O)N[C@@H](CO)C(=O)N[C@@H](CCCNC(=N)N)C(=O)N1CCC[C@H]1C(=O)N[C@H](C(=O)N[C@@H](CCC(=O)O)C(=O)N[C@@H](CCCCN)C(=O)N[C@H](C(=O)O)[C@@H](C)O)[C@@H](C)O)C(C)C", "note": "([Mpa](Ethyl(2-butanoyloxy))VDCFLSRPTEKT-OH)", "Activity": "28.8%"}
{"compound": "CCCCCCCCCCCCCCCC(=O)OCCSC[C@H](NC(=O)[C@@H](NC(=O)[C@@H]1CCCN1C(=O)[C@H](CCCNC(=N)N)NC(=O)[C@H](CO)NC(=O)[C@H](CC(C)C)NC(=O)[C@H](Cc1ccccc1)NC(=O)[C@H](CS)NC(=O)[C@H](CC(=O)O)NC(=O)[C@@H](N)C(C)C)[C@@H](C)O)C(=O)N[C@@H](CCCCN)C(=O)N[C@H](C(=O)O)[C@@H](C)O", "note": "(H-VDCFLSRPTC(Ethyl(2-palmitoyloxy))KT-OH)", "Activity": "114%"}
{"compound": "CCCCCCCCCC(=O)OCCSC[C@H](NC(=O)[C@H](CS)NC(=O)[C@H](CC(=O)O)NC(=O)[C@@H](N)C(C)C)C(=O)N[C@@H](CC(C)C)C(=O)N[C@@H](CO)C(=O)N[C@@H](CCCNC(=N)N)C(=O)N1CCC[C@H]1C(=O)N[C@H](C(=O)N[C@@H](CCC(=O)O)C(=O)N[C@@H](CCCCN)C(=O)N[C@H](C(=O)O)[C@@H](C)O)[C@@H](C)O", "note": "(H-VDCC(Ethyl(2-decanoyloxy))LSRPTEKT-OH)", "Activity": "inactive"}
{"compound": "CC(C)C[C@H](NC(=O)[C@H](Cc1ccccc1)NC(=O)[C@H](CS)NC(=O)[C@H](CC(=O)O)NC(=O)[C@@H](N)C(C)C)C(=O)N[C@@H](CSCCOC(=O)c1ccc(C(C)(C)C)cc1)C(=O)N[C@@H](CCCNC(=N)N)C(=O)N1CCC[C@H]1C(=O)N[C@H](C(=O)N[C@@H](CCC(=O)O)C(=O)N[C@@H](CCCCN)C(=O)N[C@H](C(=O)O)[C@@H](C)O)[C@@H](C)O", "note": "(H-VDCFLC(CH2CH2OBz(4-tBu))RPTEKT-OH)", "Activity": "inactive"}
{"compound": "CCCCCCCCCC(=O)OCCSC[C@H](NC(=O)[C@@H](NC(=O)[C@@H]1CCCN1C(=O)[C@H](CCCNC(=N)N)NC(=O)[C@H](CO)NC(=O)[C@H](CC(C)C)NC(=O)[C@H](Cc1ccccc1)NC(=O)[C@H](CS)NC(=O)[C@H](CC(=O)O)NC(=O)[C@@H](N)C(C)C)[C@@H](C)O)C(=O)N[C@@H](CCCCN)C(=O)N[C@H](C(=O)O)[C@@H](C)O", "note": "(H-VDCFLSRPTC(Ethyl(2-decanoyloxy))KT-OH)", "Activity": "96%"}
{"compound": "CC1(C)[C@@H](OC(=O)CCC(=O)O)CC[C@]2(C)[C@H]3C(=O)C=C4[C@@H]5C[C@@](C)(C(=O)O)CC[C@]5(C)CC[C@@]4(C)[C@]3(C)CC[C@@H]12", "Activity": "23.3%"}
{"compound": "CCCCCCCCCCCCCCCC(=O)OCCSC[C@H](NC(=O)[C@@H]1CCCN1C(=O)[C@H](CCCNC(=N)N)NC(=O)[C@H](CO)NC(=O)[C@H](CC(C)C)NC(=O)[C@H](Cc1ccccc1)NC(=O)[C@H](CS)NC(=O)[C@H](CC(=O)O)NC(=O)[C@@H](N)C(C)C)C(=O)N[C@@H](CCC(=O)O)C(=O)N[C@@H](CCCCN)C(=O)N[C@H](C(=O)O)[C@@H](C)O", "note": "(H-VDCFLSRPC(Ethyl(2-palmitoyloxy))EKT-OH)", "Activity": "102%"}
{"compound": "CC(C)C[C@H](NC(=O)[C@H](Cc1ccccc1)NC(=O)[C@H](CS)NC(=O)[C@H](CC(=O)O)NC(=O)[C@@H](N)CSCCOC(=O)C(C)(C)C)C(=O)N[C@@H](CO)C(=O)N[C@@H](CCCNC(=N)N)C(=O)N1CCC[C@H]1C(=O)N[C@H](C(=O)N[C@@H](CCC(=O)O)C(=O)N[C@@H](CCCCN)C(=O)N[C@H](C(=O)O)[C@@H](C)O)[C@@H](C)O", "note": "(H-C(Ethyl(2-OPiv))DCFLSRPTEKT-OH)", "Activity": "inactive"}
{"compound": "CC(C)C[C@H](NC(=O)[C@H](Cc1ccccc1)NC(=O)[C@H](CS)NC(=O)[C@H](CC(=O)O)NC(=O)[C@@H](N)C(C)C)C(=O)N[C@@H](CO)C(=O)N[C@@H](CCCNC(=N)N)C(=O)N1CCC[C@H]1C(=O)N[C@H](C(=O)N[C@@H](CSCCOC(=O)C(C)(C)C)C(=O)N[C@@H](CCCCN)C(=O)N[C@H](C(=O)O)[C@@H](C)O)[C@@H](C)O", "note": "(H-VDCFLSRPTC(Ethyl(2-OPiv))KT-OH)", "Activity": "inactive"}
{"compound": "CCCCCCCCCCCCCCCC(=O)OCCSCCC(=O)N[C@H](C(=O)N[C@@H](CC(=O)O)C(=O)N[C@@H](CS)C(=O)N[C@@H](Cc1ccccc1)C(=O)N[C@@H](CC(C)C)C(=O)N[C@@H](CO)C(=O)N[C@@H](CCCNC(=N)N)C(=O)N1CCC[C@H]1C(=O)N[C@H](C(=O)N[C@@H](CCC(=O)O)C(=O)N[C@@H](CCCCN)C(=O)N[C@H](C(=O)O)[C@@H](C)O)[C@@H](C)O)C(C)C", "note": "([Mpa](Ethyl(2-palmitoyloxy))VDCFLSRPTEKT-OH)", "Activity": "inactive"}
{"compound": "CCCCCCCCCCCCCCCCCC(=O)OCCSC[C@H](NC(=O)[C@H](CC(C)C)NC(=O)[C@H](Cc1ccccc1)NC(=O)[C@H](CS)NC(=O)[C@H](CC(=O)O)NC(=O)[C@@H](N)C(C)C)C(=O)N[C@@H](CCCNC(=N)N)C(=O)N1CCC[C@H]1C(=O)N[C@H](C(=O)N[C@@H](CCC(=O)O)C(=O)N[C@@H](CCCCN)C(=O)N[C@H](C(=O)O)[C@@H](C)O)[C@@H](C)O", "note": "(H-VDCFLC(Ethyl(2-stearoyloxy))RPTEKT-OH)", "Activity": "inactive"}
{"compound": "CC(C)C[C@H](NC(=O)[C@H](Cc1ccccc1)NC(=O)[C@H](CS)NC(=O)[C@H](CC(=O)O)NC(=O)[C@@H](NC(=O)CCSCCOC(=O)C(C)(C)C)C(C)C)C(=O)N[C@@H](CO)C(=O)N[C@@H](CCCNC(=N)N)C(=O)N1CCC[C@H]1C(=O)N[C@H](C(=O)N[C@@H](CCC(=O)O)C(=O)N[C@@H](CCCCN)C(=O)N[C@H](C(=O)O)[C@@H](C)O)[C@@H](C)O", "note": "([Mpa](Ethyl(2-OPiv))VDCFLSRPTEKT-OH)", "Activity": "inactive"}
{"compound": "CCCCCCCCCCCCCCCCCC(=O)OCCSC[C@H](NC(=O)[C@@H]1CCCN1C(=O)[C@H](CCCNC(=N)N)NC(=O)[C@H](CO)NC(=O)[C@H](CC(C)C)NC(=O)[C@H](Cc1ccccc1)NC(=O)[C@H](CS)NC(=O)[C@H](CC(=O)O)NC(=O)[C@@H](N)C(C)C)C(=O)N[C@@H](CCC(=O)O)C(=O)N[C@@H](CCCCN)C(=O)N[C@H](C(=O)O)[C@@H](C)O", "note": "(H-VDCFLSRPC(Ethyl(2-stearoyloxy))EKT-OH)", "Activity": "102%"}
{"compound": "CC(C)C[C@H](NC(=O)[C@H](Cc1ccccc1)NC(=O)[C@H](CS)NC(=O)[C@H](CC(=O)O)NC(=O)[C@@H](NC(=O)CCSCCOC(=O)c1ccc(C(C)(C)C)cc1)C(C)C)C(=O)N[C@@H](CO)C(=O)N[C@@H](CCCNC(=N)N)C(=O)N1CCC[C@H]1C(=O)N[C@H](C(=O)N[C@@H](CCC(=O)O)C(=O)N[C@@H](CCCCN)C(=O)N[C@H](C(=O)O)[C@@H](C)O)[C@@H](C)O", "note": "([Mpa](CH2CH2OBz(4-tBu))VDCFLSRPTEKT-OH)", "Activity": "inactive"}
{"compound": "CCCCCCCCCCCCCCCCCC(=O)OCCSC[C@H](NC(=O)[C@@H](NC(=O)[C@@H]1CCCN1C(=O)[C@H](CCCNC(=N)N)NC(=O)[C@H](CO)NC(=O)[C@H](CC(C)C)NC(=O)[C@H](Cc1ccccc1)NC(=O)[C@H](CS)NC(=O)[C@H](CC(=O)O)NC(=O)[C@@H](N)C(C)C)[C@@H](C)O)C(=O)N[C@@H](CCCCN)C(=O)N[C@H](C(=O)O)[C@@H](C)O", "note": "(H-VDCFLSRPTC(Ethyl(2-stearoyloxy))KT-OH)", "Activity": "83.7%"}
{"compound": "CC(C)C[C@H](NC(=O)[C@H](Cc1ccccc1)NC(=O)[C@H](CS)NC(=O)[C@H](CC(=O)O)NC(=O)[C@@H](N)C(C)C)C(=O)N[C@@H](CO)C(=O)N[C@@H](CCCNC(=N)N)C(=O)N1CCC[C@H]1C(=O)N[C@H](C(=O)N[C@@H](CSCCOC(=O)c1ccc(C(C)(C)C)cc1)C(=O)N[C@@H](CCCCN)C(=O)N[C@H](C(=O)O)[C@@H](C)O)[C@@H](C)O", "note": "(H-VDCFLSRPTC(CH2CH2OBz(4-tBu))KT-OH)", "Activity": "inactive"}
{"compound": "CCCCCCCCCC(=O)OCCSC[C@H](NC(=O)[C@H](CC(C)C)NC(=O)[C@H](Cc1ccccc1)NC(=O)[C@H](CS)NC(=O)[C@H](CC(=O)O)NC(=O)[C@@H](N)C(C)C)C(=O)N[C@@H](CCCNC(=N)N)C(=O)N1CCC[C@H]1C(=O)N[C@H](C(=O)N[C@@H](CCC(=O)O)C(=O)N[C@@H](CCCCN)C(=O)N[C@H](C(=O)O)[C@@H](C)O)[C@@H](C)O", "note": "(H-VDCFLC(Ethyl(2-decanoyloxy))RPTEKT-OH)", "Activity": "inactive"}
{"compound": "CCCC(=O)OCCSC[C@H](NC(=O)[C@H](CCCCN)NC(=O)[C@H](CCC(=O)O)NC(=O)[C@@H](NC(=O)[C@@H]1CCCN1C(=O)[C@H](CCCNC(=N)N)NC(=O)[C@H](CO)NC(=O)[C@H](CC(C)C)NC(=O)[C@H](Cc1ccccc1)NC(=O)[C@H](CS)NC(=O)[C@H](CC(=O)O)NC(=O)[C@@H](N)C(C)C)[C@@H](C)O)C(=O)O", "note": "(H-VDCFLSRPTEKC(Ethyl(2-butanoyloxy))-OH)", "Activity": "inactive"}
{"compound": "CC(C)C[C@H](NC(=O)[C@H](Cc1ccccc1)NC(=O)[C@H](CS)NC(=O)[C@H](CC(=O)O)NC(=O)[C@@H](N)C(C)C)C(=O)N[C@@H](CSCCOC(=O)C(C)(C)C)C(=O)N[C@@H](CCCNC(=N)N)C(=O)N1CCC[C@H]1C(=O)N[C@H](C(=O)N[C@@H](CCC(=O)O)C(=O)N[C@@H](CCCCN)C(=O)N[C@H](C(=O)O)[C@@H](C)O)[C@@H](C)O", "note": "(H-VDCFLC(Ethyl(2-OPiv))RPTEKT-OH)", "Activity": "inactive"}
{"compound": "CCCC(=O)OCCSC[C@H](NC(=O)[C@@H]1CCCN1C(=O)[C@H](CCCNC(=N)N)NC(=O)[C@H](CO)NC(=O)[C@H](CC(C)C)NC(=O)[C@H](Cc1ccccc1)NC(=O)[C@H](CS)NC(=O)[C@H](CC(=O)O)NC(=O)[C@@H](N)C(C)C)C(=O)N[C@@H](CCC(=O)O)C(=O)N[C@@H](CCCCN)C(=O)N[C@H](C(=O)O)[C@@H](C)O", "note": "(H-VDCFLSRPC(Ethyl(2-butanoyloxy))EKT-OH)", "Activity": "inactive"}
